An excerpt weighted towards active compounds, which were near 0.6% of everything screened.
PolyA inh – inhibitors of polyadenylation in S. cerevisiae | S. cerevisiae SKY197-pL101 polyadenylation reporter, beta-gal luminescence; efflux-impaired pdr1/pdr3 knockout yeast; score 100 = 6 SD above DMSO | activity score, % at 12 µM | hit rate 0.02% among 300,000 | AID 1875;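 active = lowest replicate activity score at least 50, where 100 means six control SD above control mean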;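 also: yeast exposed to compound for 9 h at 30 °C; higher score means more reporter readthrough which indicates perturbed polyadenylation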
Efflux pump mplx – blocks antifungal efflux pumps in multiplex yeast assay; S. cerevisiae Candida pump triplex, Nile Red efflux; inhibition, % at 10 µM; hit rate 0.44% among 330,000;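 active = plate passing quality check with inhibition over a set limit, or well fluorescence over plate mean plus 4 SD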;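 also: Nile Red retained in pooled yeast measured as flow cytometry median fluorescence; higher means more Nile Red kept so more efflux inhibition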
GSK3B inh – blocks human GSK3beta kinase activity | AID 2097 | P49841 | activity score (negative = inhibition), % at 10 µM | hit rate 0.038% among 300,000 | GST-GSK3beta kinase, ADP-Glo luminescence, 60 min; stronger effect = lower value;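 active = more than half of replicate wells score below -50%, meaning over 50% inhibition versus plate controls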
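Assay system: GST-tagged human GSK3beta kinase, cell-free; Input: 1.6 ng GSK3beta; Medium: Tris/MgCl2 kinase buffer; Timing: 60 min enzyme reaction, room temperature; Signal: ADP-Glo luminescence quantifying ADP generated by kinase; Evaluation: score relative to plate controls; Benchmarks: DMSO neutral wells and GW8510 at 20 µM as positive.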
GSK3 alpha inh – blocks human GSK-3 alpha kinase | P49840 | ADP-Glo luminescence, 60 min | inhibition, % at 10 µM | hit rate 0.1% among 320,000 | AID 2650;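 active = more than half of replicates show inhibition above 20%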;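 also: GST-tagged GSK-3 alpha with peptide substrate and 25 µM ATP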
Target sequence (P49840 whole entry, looked up): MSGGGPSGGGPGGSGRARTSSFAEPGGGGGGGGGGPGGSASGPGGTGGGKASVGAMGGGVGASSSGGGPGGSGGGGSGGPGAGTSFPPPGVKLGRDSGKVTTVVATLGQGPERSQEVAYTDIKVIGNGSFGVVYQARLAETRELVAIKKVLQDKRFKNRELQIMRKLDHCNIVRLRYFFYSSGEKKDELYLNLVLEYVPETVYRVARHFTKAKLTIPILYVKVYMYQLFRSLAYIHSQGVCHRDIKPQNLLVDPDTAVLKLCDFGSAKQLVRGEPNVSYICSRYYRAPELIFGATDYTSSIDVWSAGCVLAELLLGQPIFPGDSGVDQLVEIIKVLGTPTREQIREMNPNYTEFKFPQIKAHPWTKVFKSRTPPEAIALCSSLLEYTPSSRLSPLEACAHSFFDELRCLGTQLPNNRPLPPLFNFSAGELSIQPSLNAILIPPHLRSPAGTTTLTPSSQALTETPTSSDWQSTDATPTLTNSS
STK33 kinase inh – inhibitors of human STK33 kinase; Q9BYT3; purified STK33, MBP phosphorylation, ADP-Glo luminescence; inhibition, % at 10 µM; hit rate 0.073% among 320,000;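 active = inhibition at or above 25%, using the most active replicate where run in duplicate; inactive = inhibition below 25%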
Cmpd fluor yeast – flagged as fluorescent in efflux inhibitor counter-screen. S. cerevisiae AD/pABC3, compound fluorescence, flow cytometry. AID 588517. hit rate 4% among 1,700. fluorescence ratio to DMSO, % at 10 µM. shares compounds with Efflux pump mplx;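 active = fluorescence ratio to DMSO above its plate's cutoff, the plate mean ratio plus 5 SD, cut at about 210% in these data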;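 also: unstained yeast with no Nile Red so the signal is compound autofluorescence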
CaMdr1 efflux inh – Candida Mdr1 efflux pump inhibition; shares compounds with Efflux pump mplx; S. cerevisiae AD/CaMDR1, Nile Red efflux, flow cytometry; inhibition, % at 10 µM; hit rate 1% among 1,700; in the data active = inhibition above about 26%;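 also: higher means more Nile Red retained so more efflux inhibition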
CaCdr2 efflux inh – Candida Cdr2 efflux pump inhibition. shares compounds with Efflux pump mplx. AID 588520. Nile Red retention ratio vs DMSO, % at 10 µM. S. cerevisiae AD/CaCDR2, Nile Red retention, flow cytometry. hit rate 4% among 1,700; in the data active = Nile Red retention ratio vs DMSO above about 190%;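 also: higher ratio means more blocking of Cdr2 efflux of the dye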
Cdr1 pump inh – Candida Cdr1 efflux pump inhibition | shares compounds with Efflux pump mplx | S. cerevisiae AD/CaCDR1, Nile Red efflux, flow cytometry | inhibition, % at 10 µM | hit rate 1% among 1,700 | AID 588522;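 active = inhibition above the screen-wide mean plus twice its standard deviation, cut at about 32% in these data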
Of the large screens only hits and unclear results are named; the others gave an inactive call (follow-up assays come after a bar, where shown).

Cc1cccc(NC(=O)c2oc(=O)c3ccccc3c2-c2ccccc2)c1C	none
CN(Cc1ccccc1)C(=O)COC(=O)CNS(=O)(=O)c1ccc2ccccc2c1	Efflux pump mplx 75 | Cmpd fluor yeast inactive | CaMdr1 efflux inh inactive | CaCdr2 efflux inh inactive | Cdr1 pump inh inactive
CCOc1ccc(NC(=O)COc2nsnc2N2CCCCC2)cc1	none
N#CC(C#N)=C1C=C2C=C(N3CCCCC3)CCC2CC1 (stereo not drawn)	Efflux pump mplx 9.3 (no result: PolyA inh, GSK3B inh) | Cmpd fluor yeast inactive | CaMdr1 efflux inh inactive | CaCdr2 efflux inh 232.5 | Cdr1 pump inh inactive
CC(C)(C)C(=O)CSc1nc2c(c(-c3cccs3)c1C#N)CCC2	Efflux pump mplx 0.5 | Cmpd fluor yeast inactive | CaMdr1 efflux inh inactive | CaCdr2 efflux inh inactive | Cdr1 pump inh inactive
Cc1ccc(N2C(=O)c3cccc4c([N+](=O)[O-])ccc(c34)C2=O)c2cccnc12	none
CCc1ccc(NC(=S)Nc2ccc3cn[nH]c3c2)cc1	STK33 kinase inh 31
Cc1c(C)c2c(OCC(=O)N[C@@H](CC(C)C)C(=O)O)cc3c(c2oc1=O)CCC(C)(C)O3	none
CCCCN(C)C1=CC2=CC(=C(C#N)C#N)CCC2CC1 (stereo not drawn)	Efflux pump mplx 5.5 | Cmpd fluor yeast inactive | CaMdr1 efflux inh inactive | CaCdr2 efflux inh 282.4 | Cdr1 pump inh inactive
COc1ccc(/C=N/NC(=O)c2nc(Cl)c(Cl)c(N)c2Cl)cc1COc1ccc(F)cc1F	Efflux pump mplx 1.0 | Cmpd fluor yeast inactive | CaMdr1 efflux inh inactive | CaCdr2 efflux inh inactive | Cdr1 pump inh inactive
COC(=O)c1ccccc1NC(=O)N1CCN(C/C=C/c2ccccc2)CC1	STK33 kinase inh 32
Cc1cc(C)cc(NC2=NC3(CCCCC3)N=C(N)N2)c1	none
COc1ccc([C@H]2CC(=O)C=C(c3ccnc4ccc(Cl)cc34)C2)cc1	Efflux pump mplx 66.5 (no result: PolyA inh, GSK3B inh) | Cmpd fluor yeast inactive | CaMdr1 efflux inh inactive | CaCdr2 efflux inh inactive | Cdr1 pump inh inactive
CC(C)NC(=S)Nc1ccc2cn[nH]c2c1	STK33 kinase inh 58
COc1ccc(CNC(=O)CSc2nnc3c(n2)[nH]c2ccccc23)cc1	none
Cc1cc(/C=C(\C#N)C(=O)NCCc2c[nH]c3ccccc23)c(C)n1C	none (no result: PolyA inh)
Cc1cc2nc3c(=O)n(CCc4ccccc4)c(=O)[nH]c3nc2cc1N	none
Cc1ccc(Nc2c(-c3ccc(N4CCOCC4)cc3)nc3ncccn23)cc1	Efflux pump mplx 0.9 | Cmpd fluor yeast inactive | CaMdr1 efflux inh inactive | CaCdr2 efflux inh inactive | Cdr1 pump inh inactive
COc1cc(OC)cc(C(=O)N/N=C/c2ccc(OC)c(COc3ccc4ccccc4c3)c2)c1	Efflux pump mplx 0.6 | Cmpd fluor yeast inactive | CaMdr1 efflux inh inactive | CaCdr2 efflux inh inactive | Cdr1 pump inh inactive
N#C/C(=C/c1ccc(Br)s1)C(=O)NCCc1c[nH]c2ccccc12	Efflux pump mplx 5.5 | Cmpd fluor yeast inactive | CaMdr1 efflux inh inactive | CaCdr2 efflux inh inactive | Cdr1 pump inh inactive
O=C(CC(=O)Nc1ccc(Cl)cc1Cl)Nc1ccc(Cl)cc1Cl	none
Cc1nnc(N2C(=O)c3cccc4c([N+](=O)[O-])ccc(c34)C2=O)s1	Efflux pump mplx 2.1
COCCNC(=S)N/N=C(\C)c1ccc(-n2ccnc2)cc1	none
Nc1cc2c(cc1C(=O)c1cccc(Br)c1)OCCO2	Efflux pump mplx 0.6 (no result: GSK3 alpha inh) | Cmpd fluor yeast inactive | CaMdr1 efflux inh inactive | CaCdr2 efflux inh inactive | Cdr1 pump inh inactive
CC(=O)N1CCCN(Cc2cn(-c3cc(C)ccc3C)nc2-c2ccccc2)CC1	none
Cc1ccc(C)c(NS(=O)(=O)c2c(C)nc3sccn3c2=O)c1	none
O=C(O)CN1C(=O)/C(=C/c2ccc(N3CCCCC3)o2)SC1=S	PolyA inh 106
Cc1csc(SCC(=O)Nc2ncc(Cl)c(C)c2Cl)n1	none
S=C(Nc1ccc(Cl)cc1)Nc1ccc2cn[nH]c2c1	none
COc1ccc([C@H]2CC(=O)C=C(c3cc(Cl)ccc3C)C2)cc1	none (no result: PolyA inh, GSK3B inh)
Cc1cccc(C)c1OCc1cc(C(=O)N2CCNC(=O)C2)no1	none | Cmpd fluor yeast inactive | CaMdr1 efflux inh inactive | CaCdr2 efflux inh inactive | Cdr1 pump inh inactive
O=C(O)c1ccc(NC(=O)c2cccc(C(=O)Nc3ccc(C(=O)O)cc3)n2)cc1	STK33 kinase inh 34
COCc1ccc(C(=O)NC2CC(C)(C)Cc3c2cnn3-c2ccc(OC)cc2)o1 (stereo not drawn)	none (no result: GSK3B inh)
O=C(O)c1ccc(Nc2nc(-c3cccnc3)nc3ccccc23)cc1	GSK3 alpha inh 61
c1cc2[nH]snc2c2nc(C3CC3)nc12	GSK3 alpha inh 54
O=C(CSc1nc(N2CCCCC2)nc(N2CCCCC2)n1)c1ccccc1	STK33 kinase inh 28
Nc1cc(C(=O)O)c(N)c2c1C(=O)c1ccccc1C2=O	GSK3 alpha inh 55, STK33 kinase inh 77
COC(=O)c1ccc(CSc2nnc3c(n2)[nH]c2ccccc23)cc1	Efflux pump mplx 0.5 | Cmpd fluor yeast inactive | CaMdr1 efflux inh inactive | CaCdr2 efflux inh inactive | Cdr1 pump inh inactive

Source: PubChem BioAssay (several laboratories)
